Experimental data of several laboratories.
Target: Calcium/calmodulin-dependent protein kinase type 1B (PNCK, Homo sapiens, UniProt Q6P2M8)

Structure (SMILES) | assay | setting | endpoint | value
CCc1ccccc1C(=O)Nc1n[nH]c2c(C)c(F)c(C3C(C#N)=C(C)N(C)C(C)=C3C#N)cc12 | cell-free assay, competition with immobilised ligand | 1 µM | remaining binding | 100%
CC(C)(O)[C@H]1CC[C@H](Nc2ccc3ncc(-c4cccc(C(F)(F)F)c4)n3n2)CC1 | enzyme activity, inhibitor | 1 µM | remaining activity | 100%
Nc1ncnc2occ(-c3ccc(NC(=O)Nc4cc(C(F)(F)F)ccc4F)cc3)c12 | cell-free assay | 20 µM | remaining signal | 0.5%
COc1cc(Cl)c(C(=O)N[C@@H](CN[C@H]2CC[C@@H](N)CC2)Cc2ccc(C#N)cc2)cc1-c1ccc(CN[C@H](C)c2ccc(C)cc2)o1 | enzyme activity, inhibitor | 1 µM | remaining activity | 98%
N#CCCc1ccc2c(c1)-c1[nH]c3ccc([N+](=O)[O-])cc3c1CC(=O)N2 | cell-free assay | 0.5 µM | remaining signal | 107%
O=C(Nc1cnn(-c2csc(C(=O)NC3COC3)c2)c1)Nc1ccccc1Cl | enzyme activity, inhibitor | 5 µM | remaining activity | 92.1%
Cc1ccc(C(=O)Nc2ccc(CN3CCN(C)CC3)c(C(F)(F)F)c2)cc1C#Cc1cnc2cccnn12 | cell-free assay | 23.5 nM | remaining signal | 89%
CN(CCCC(F)(F)F)c1nccc(-c2cnn3ncccc23)n1 | binding | 1 µM | remaining binding | 100%
CN([C@@H]1CCc2c(CC(=O)O)c3ccccc3n2C1)S(=O)(=O)c1ccc(F)cc1 | cell-free assay, competition with immobilised ligand | 1 µM | remaining binding | 87%
CN1CC(Oc2cnc(C#N)cc2-c2ccn3nc(NC(=O)C4CC4)cc3c2)C1 | enzyme activity, inhibitor | 1 µM | inhibition | -21%
Cc1sc(C(=O)NC2COC2)cc1-n1cc(NC(=O)Nc2c(F)cccc2Cl)cn1 | enzyme activity, inhibitor | 10 µM | remaining activity | 74.1%
